Experimental data as given in the array DNA melting data of Ke et al. (doi:10.1101/2024.01.08.574731).

Tests used:
[1] = melting temperature; fluorescence melt of hairpins on a sequencing array, two-state fit, raised by 9.35 °C to match UV melts; settings: sodium 0.088 M
Outline: (§1)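 Cy3 signals were normalised both to pre-quench Cy3 and to control constructs. They came from library hairpins carrying annealed Cy3 and quencher oligos on a sequenced MiSeq flow cell, imaged in 50 mM Na-HEPES pH 8.0, 25 mM NaCl, in 2.5 °C steps up to 60 °C. Bootstrapped two-state fits gave melting temperature and folding enthalpy, and four replicates were combined by inverse variance. Fitted temperatures were then raised by 9.35 °C to match UV melts.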

[2] = folding enthalpy; higher = less favourable; fluorescence melt of hairpins on a sequencing array, two-state fit; settings: sodium 0.088 M
Outline: as §1

| Sequence | Tm [1] [°C] | folding enthalpy [2] [kcal/mol] |
| --- | --- | --- |
| GTGTTGGGAAACTGACAC ((((..(....)..)))) | 39.3 | -27.6 |
| GATCTTTCGGAAGATC ((((((....)))))) | 43.9 | -33.4 |
| GTCCTCGAAAGAGAGAC ((((((....))).))) | 46.6 | -20.2 |
| GGACCGGGAAACCGACCC ((..(((....)))..)) | 31.1 | -18 |
| GTCATACCGAAAGGTGAC (((..(((....)))))) | 43 | -19 |
| GGAACCGAAAGGTTTCC ((((((....))).))) | 53.8 | -18.5 |
| GATCCGGATGCGGATC ((((((....)))))) | 58.5 | -35.4 |
| GCCTCGCGAAAGCCCGGC (((..((....))..))) | 42.8 | -17.8 |
| GCGAACCGAAAGGTCCGC (((.(((....))).))) | 62.8 | -44.5 |
| GGATCACGAAAGTGCTCC (((.(((....))).))) | 49.4 | -27.4 |
| GATCTGGCCCCAGATC ((((((....)))))) | 52.9 | -49.3 |
| GATCGGGTTGCCGATC ((((((....)))))) | 57.7 | -31.1 |
| GGAGCCGAAAGGCGGTCC ((((((....)))..))) | 48.1 | -9.55 |
| GATCAGGCGCTGATC ((((((...)))))) | 47.9 | -33.8 |
| GATCCAAAGTGGATC ((((((...)))))) | 48.8 | -30.9 |
| GGTCGTGGAAACATGGCC ((.(.((....)).).)) | 45.8 | -24 |
| GGCACCGAAAGGTTGGCC ((((((....)))..))) | 53.3 | -28.1 |
| GCAGTGCCGAAAGGCTGC (((..(((....)))))) | 49.8 | -14.8 |
| GGTACCGAAAGGTCTACC ((((((....)))..))) | 33.9 | -15 |
| GTTACCGAAAGGTGTAAC ((((((....)))..))) | 32.2 | -14.9 |
| GGAGACGAAAGTCCATCC ((((((....)))..))) | 30.3 | -10.1 |
| GAAATCCGAAAGGATTC (((.(((....)))))) | 46.4 | -11.2 |
| GGATTCGAAAGAATCC ((((((....)))))) | 62.9 | -37.9 |
| GGGTGGGGAAACTCGCCC (((.(.(....).).))) | 47.6 | -30.9 |

| Sequence | Tm [1] [°C] | folding enthalpy [2] [kcal/mol] |
| --- | --- | --- |
| GTCTCCGAAAGGAGTGAC ((((((....)))..))) | 36 | -11.2 |
| GTTGTCGAAAGACAAAAC ((((((....)))..))) | 36.9 | -13.6 |
| GTTCGTGGAAACATGAAC ((((.((....)).)))) | 47.5 | -37.7 |
| GATCTTAATGAAGATC ((((((....)))))) | 39.5 | -27.5 |
| GTAGGCTCGAAAGAGTAC (((..(((....)))))) | 29.2 | -10.6 |
| GGCCCTCGAAAGAGCGCC (((.(((....))).))) | 51.6 | -35.2 |
| GATCAATGCATTGATC ((((((....)))))) | 52.3 | -65.6 |
| GCGTTGAAACGC ((((....)))) | 53.5 | -20.8 |
| GCACCGGGAAACCGGCAC (..((((....))))..) | 28.3 | -8.06 |
| GCAACGCGAAAGCGAGGC ((..(((....)))..)) | 59.9 | -13.5 |
| GATCAGACGAAAGTCATC (((..(((....)))))) | 23.3 | -9.11 |
| GGATACTCGAAAGAGTCC (((..(((....)))))) | 32.6 | -11.7 |
| GATCCTTGTGAGGATC ((((((....)))))) | 56.1 | -38 |
| GATCGTTAATACGATC ((((((....)))))) | 54.6 | -36.3 |
| GATCGTGACCACGATC ((((((....)))))) | 61.3 | -38.7 |
| GATTCTGAAAAGAATC ((((((....)))))) | 50 | -33.1 |
| GATCTCCTGGAGATC ((((((...)))))) | 53.2 | -37.3 |
| GTAAAACGAAAGTTCTAC (((.(((....))).))) | 27.6 | -13.9 |
| GCACCCGAAAGGGCCTGC ((((((....)))..))) | 34.5 | -13.4 |
| GAAAGACGAAAGTCTTC (((.(((....)))))) | 44.3 | -12.6 |
| GTCGCAGGAAACCACGAC ((((..(....)..)))) | 35.4 | -28 |
| GCCAAGCGAAAGCCCGGC (((..((....))..))) | 45.8 | -20.7 |
| GGACTTGGAAACAAGTCC (((((((....))))))) | 64.7 | -51.1 |
| GCCGGGCGAAAGCCCAGC ((.((((....)))).)) | 64.8 | -15.8 |

| Sequence | Tm [1] [°C] | folding enthalpy [2] [kcal/mol] |
| --- | --- | --- |
| GGTTGAGAAATCAACC ((((((....)))))) | 53.3 | -34 |
| GATCCCCTACGGGATC ((((((....)))))) | 61.9 | -35.3 |
| GCGGGCGCCGC ((((...)))) | 60.6 | -9.79 |
| GATCTAGCTTTAGATC ((((((....)))))) | 38.8 | -26.7 |
| GTAGCCGGAAACGACTAC ((((.((....)).)))) | 46.6 | -34.4 |
| GGCACCGGAAACAGTGCC (((((.(....).))))) | 53.9 | -30.9 |
| GTACAGGGAAACCTGCAC ((.((((....)))).)) | 39.7 | -22.4 |
| GCATAGCGAAAGCTCTGC (((.(((....))).))) | 49.4 | -45.2 |
| GGTGCGCGAAAGCGACC (((.(((....)))))) | 56.7 | -15.3 |
| GATCTACTCCTAGATC ((((((....)))))) | 39.5 | -33 |
| GCCTCACGAAAGTGGGC (((.(((....)))))) | 58.6 | -33.4 |
| GCATTCCGAAAGGATTGC (((.(((....))).))) | 54.4 | -35.6 |
| GATCATAGCATGATC ((((((...)))))) | 49.9 | -37 |
| GCGTATCGAAAGATGCGC (((.(((....))).))) | 66.3 | -43.8 |
| GCATTTCGAAAGAACTGC (((.(((....))).))) | 43 | -32.1 |
| GGTCCTGGAAACAGGGCC ((.((((....)))).)) | 60.8 | -46.3 |
| GGTTGCGAAAGCACGACC ((((((....)))..))) | 40.6 | -15.8 |
| GCATTGCGAAAGCCAAGC ((.(.((....)).).)) | 28.6 | -9.84 |
| GGAATGGGAAACTGTTCC ((((..(....)..)))) | 35 | -25.8 |
| GCCGACGAAAGTCCAGGC ((((((....)))..))) | 51.7 | -25.2 |
| GATCACAACGTGATC ((((((...)))))) | 61.3 | -34.4 |
| GGACACGGAAACGTATCC (((.(((....))).))) | 40.9 | -27.4 |
| GCTGACGGAAACGTCGGC ((.((((....)))).)) | 63.3 | -48.3 |
| GCATTCGAAAGAATATGC ((((((....)))..))) | 36.1 | -24.8 |

| Sequence | Tm [1] [°C] | folding enthalpy [2] [kcal/mol] |
| --- | --- | --- |
| GATCACGCTGGTGATC ((((((....)))))) | 58.2 | -42.5 |
| GTCTGCGAAAGCAGGGAC ((((((....)))..))) | 42.8 | -7.79 |
| GTTAAGCCGAAAGGCAAC (((..(((....)))))) | 32.9 | -10.5 |
| GCGCTTGGAAACAAGTGC ((.((((....)))).)) | 56.9 | -50.5 |
| GATCCTGAGCAGGATC ((((((....)))))) | 52.3 | -36.9 |
| GCGTTCGAACGC ((((....)))) | 56.9 | -36 |
| GAGCGTGGAAACATGCTC ((((.((....)).)))) | 55 | -55.5 |
| GAGGACGAAAGTCCGCTC ((((((....)))..))) | 67.5 | -12.1 |
| GCCTTAGGAAACTGAGGC ((((.((....)).)))) | 49 | -41.7 |
| GATCCCCAGGGGGATC ((((((....)))))) | 65.5 | -29 |
| GATGTCGGAAACGGCATC ((((.((....)).)))) | 54.4 | -46.5 |
| GGGACTCCGAAAGGACCC (((..(((....)))))) | 41.5 | -16 |
| GCCTCCCGAAAGGGGGC (((.(((....)))))) | 67.7 | -27.1 |
| GAATTGCGAAAGCATTC (((.(((....)))))) | 36.1 | -13.6 |
| GATTGCGAAAGCATCATC ((((((....)))..))) | 29.6 | -10.9 |
| GATCTGGTCGCAGATC ((((((....)))))) | 52.4 | -24.9 |
| CGAGCGGAAACGCATCG ((((((....))).))) | 48.5 | -20.9 |
| GATCCGATCACGGATC ((((((....)))))) | 59.5 | -40.6 |
| GCAGGGCGAAAGCGCCGC ((.(.((....)).).)) | 52.6 | -15.7 |
| GATCCCCTCAGGGATC ((((((....)))))) | 66 | -41.7 |
| GTGTGAGGAAACTCACGC (.(((((....))))).) | 53.3 | -35.9 |
